According to ChEMBL document CHEMBL1125821, “Pyrimido[5,4-b]indole derivatives. 1. A new class of potent and selective alpha 1 adrenoceptor ligands” (J Med Chem, 1991):

How the values were obtained:
[1] = biological target: T1, 5-hydroxytryptamine receptor 1A (Rattus norvegicus, UniProt P19327); test: Binding affinity for 5-hydroxytryptamine 1A receptor measured by displacing [3H]8-OH-DPAT from rat cortical membranes
T1 sequence (P19327 whole entry): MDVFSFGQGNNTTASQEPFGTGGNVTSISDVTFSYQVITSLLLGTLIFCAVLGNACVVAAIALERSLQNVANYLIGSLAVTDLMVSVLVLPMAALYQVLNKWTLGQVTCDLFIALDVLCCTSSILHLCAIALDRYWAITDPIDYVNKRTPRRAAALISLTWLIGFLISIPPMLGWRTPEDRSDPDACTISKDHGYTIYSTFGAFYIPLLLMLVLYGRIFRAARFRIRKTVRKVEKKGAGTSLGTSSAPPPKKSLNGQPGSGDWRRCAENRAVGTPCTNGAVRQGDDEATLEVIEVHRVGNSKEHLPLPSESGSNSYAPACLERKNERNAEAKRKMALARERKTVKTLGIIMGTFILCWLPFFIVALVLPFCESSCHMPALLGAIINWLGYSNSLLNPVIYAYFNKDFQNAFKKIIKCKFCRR
Outline: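 Rat hippocampus or cortex membranes; 1 nM [3H]-8-OH-DPAT; nonspecific binding set with 1 μM serotonin. Incubated with competing drug 45–60 min at 37 °C in buffer, then vacuum-filtered on glass-fiber filters and washed with ice-cold buffer. IC50 from nonlinear fit of competition curves, mean of 3–7 experiments. Ki by Cheng–Prusoff.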

[2] = biological target: T2, Alpha-1A adrenergic receptor (Rattus norvegicus, UniProt P43140); test: Binding affinity measured for alpha-1 adrenergic receptor by displacement of [3H]prazosin from rat cortical membranes; type: cell membranes, Membrane
T2 sequence (P43140 whole entry): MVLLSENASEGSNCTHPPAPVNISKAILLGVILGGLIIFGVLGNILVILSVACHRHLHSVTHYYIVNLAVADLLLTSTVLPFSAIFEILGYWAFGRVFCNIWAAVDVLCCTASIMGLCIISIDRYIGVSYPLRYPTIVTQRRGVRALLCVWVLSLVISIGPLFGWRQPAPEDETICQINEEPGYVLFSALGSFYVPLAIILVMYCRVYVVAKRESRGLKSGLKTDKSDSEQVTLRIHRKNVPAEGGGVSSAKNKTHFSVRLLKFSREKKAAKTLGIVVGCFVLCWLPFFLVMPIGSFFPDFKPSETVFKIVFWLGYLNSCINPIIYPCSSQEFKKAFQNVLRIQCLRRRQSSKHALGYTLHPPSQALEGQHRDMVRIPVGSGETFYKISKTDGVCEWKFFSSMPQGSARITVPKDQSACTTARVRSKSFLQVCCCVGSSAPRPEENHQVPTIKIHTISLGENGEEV

[3] = biological target: T3, Adrenergic receptor alpha-2 (Homo sapiens, UniProt P08913+P18825+P18089); test: Binding affinity towards Alpha-2 adrenergic receptor in human platelet membranes using [3H]yohimbine; type: cell membranes
T3 sequence (P08913 whole entry): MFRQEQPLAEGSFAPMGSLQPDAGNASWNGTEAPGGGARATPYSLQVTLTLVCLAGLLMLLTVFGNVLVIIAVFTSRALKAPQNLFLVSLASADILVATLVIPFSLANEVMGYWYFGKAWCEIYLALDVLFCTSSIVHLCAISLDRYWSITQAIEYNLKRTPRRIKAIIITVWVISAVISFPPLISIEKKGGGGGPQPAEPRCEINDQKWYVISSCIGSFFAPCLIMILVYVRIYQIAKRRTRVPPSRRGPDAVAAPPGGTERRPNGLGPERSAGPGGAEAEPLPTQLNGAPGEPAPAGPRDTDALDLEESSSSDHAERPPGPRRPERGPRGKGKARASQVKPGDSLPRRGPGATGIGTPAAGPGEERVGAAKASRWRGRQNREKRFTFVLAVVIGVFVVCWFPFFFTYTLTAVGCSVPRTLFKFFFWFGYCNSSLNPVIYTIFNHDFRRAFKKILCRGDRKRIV
T3 sequence (P18825 whole entry): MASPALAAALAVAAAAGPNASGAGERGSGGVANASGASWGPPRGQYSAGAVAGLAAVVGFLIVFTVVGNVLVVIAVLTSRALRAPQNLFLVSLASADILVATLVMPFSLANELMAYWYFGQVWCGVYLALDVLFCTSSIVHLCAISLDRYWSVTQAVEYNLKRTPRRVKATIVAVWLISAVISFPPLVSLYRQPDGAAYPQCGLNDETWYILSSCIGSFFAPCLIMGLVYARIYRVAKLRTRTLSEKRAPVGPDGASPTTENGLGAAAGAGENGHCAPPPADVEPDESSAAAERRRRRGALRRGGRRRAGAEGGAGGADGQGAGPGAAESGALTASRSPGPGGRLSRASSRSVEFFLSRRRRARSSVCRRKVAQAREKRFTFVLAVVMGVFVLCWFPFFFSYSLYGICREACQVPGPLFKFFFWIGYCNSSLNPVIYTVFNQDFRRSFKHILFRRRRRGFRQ
T3 sequence (P18089 whole entry): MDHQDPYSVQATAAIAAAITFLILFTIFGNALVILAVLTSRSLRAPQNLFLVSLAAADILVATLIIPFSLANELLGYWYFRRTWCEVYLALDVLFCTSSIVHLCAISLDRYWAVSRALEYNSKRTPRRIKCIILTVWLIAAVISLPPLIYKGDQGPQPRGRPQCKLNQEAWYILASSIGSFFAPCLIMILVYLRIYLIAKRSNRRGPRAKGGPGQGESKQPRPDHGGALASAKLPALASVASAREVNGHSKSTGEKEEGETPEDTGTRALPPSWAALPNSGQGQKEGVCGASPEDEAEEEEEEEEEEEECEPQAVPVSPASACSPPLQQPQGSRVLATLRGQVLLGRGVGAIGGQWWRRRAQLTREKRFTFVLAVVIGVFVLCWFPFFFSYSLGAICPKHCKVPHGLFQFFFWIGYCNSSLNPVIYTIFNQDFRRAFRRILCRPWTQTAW
Outline: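 Human platelet membranes, [3H]yohimbine 3.5 nM; nonspecific binding defined by 100 μM phentolamine. Competition run 45–60 min at 37 °C, stopped by rapid vacuum filtration over glass-fiber filters and ice-chilled buffer washes. IC50 by nonlinear regression, mean of three to seven experiments; converted to Ki with the Cheng–Prusoff equation.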

[4] = biological target: T2, Alpha-1A adrenergic receptor; test: Binding affinity for Alpha-1 adrenergic receptor measured by displacing [3H]prazosin from rat cortical membranes
Outline: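 Rat cortex membranes labelled with 0.4 nM [3H]prazosin; 10 μM phentolamine defined nonspecific binding. Incubation with competing drugs 45–60 min at 37 °C, then vacuum filtration on glass-fiber filters with ice-chilled buffer wash. IC50 by nonlinear curve fitting (three to seven experiments); Ki via Cheng–Prusoff using KD 0.1 nM for [3H]prazosin.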

[5] = biological target: Beta-2 adrenergic receptor (Homo sapiens, UniProt P07550); test: Binding affinity towards Beta-2 adrenergic receptor in human peripheral mononuclear leukocyte membranes using [125I]pindolol
Chain of Beta-2 adrenergic receptor (P07550 whole entry): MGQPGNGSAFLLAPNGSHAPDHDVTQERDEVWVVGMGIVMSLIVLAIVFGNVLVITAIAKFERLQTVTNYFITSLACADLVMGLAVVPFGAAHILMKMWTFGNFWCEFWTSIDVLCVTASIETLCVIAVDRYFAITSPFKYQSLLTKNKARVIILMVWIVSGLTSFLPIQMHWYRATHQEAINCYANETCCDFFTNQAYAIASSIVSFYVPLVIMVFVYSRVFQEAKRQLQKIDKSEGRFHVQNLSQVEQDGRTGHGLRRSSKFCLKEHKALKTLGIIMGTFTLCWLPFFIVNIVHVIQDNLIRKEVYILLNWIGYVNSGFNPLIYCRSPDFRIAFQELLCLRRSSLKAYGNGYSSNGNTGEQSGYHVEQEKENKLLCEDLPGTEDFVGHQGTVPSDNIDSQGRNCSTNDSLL
Outline: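 Membranes from human peripheral blood mononuclear leukocytes bound [125I]pindolol (100 pM); 1 μM (-)-propranolol gave nonspecific binding. 45–60 min at 37 °C with or without competitors, then rapid filtration through glass-fiber filters and ice-cold buffer wash. IC50 from nonlinear fitting over three to seven experiments; Ki by Cheng–Prusoff.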

[6] = biological target: T1, 5-hydroxytryptamine receptor 1A

With `COc1ccccc1N1CCNCC1` the Ki [1] was 0.281 µM and the Ki [2] was 3.51 µM.
With `COc1ccccc1N1CCN(CCn2c(=O)[nH]c3c([nH]c4ccccc43)c2=O)CC1` the Ki [3] was “>= 1000 nM”, the Ki [4] was 0.00021 µM and the Ki [1] was 0.05 µM. The Ki [5] was greater than 100 µM.
Molecule `O=c1[nH]c2c([nH]c3ccccc32)c(=O)n1CCN1CCN(c2ccccc2)CC1` has a Ki [3] greater than 100 µM, a Ki [4] of 0.0018 µM and a Ki [1] greater than 100 µM. It also gave a Ki [5] greater than 100 µM.
With `O=c1[nH]c2c([nH]c3ccccc32)c(=O)n1CCN1CCNCC1` the Ki [4] was greater than 100 µM.
`COc1ccccc1N1CCN(CCCn2c(=O)[nH]c3c([nH]c4ccccc43)c2=O)CC1` showed a Ki [3] of 0.055 µM, a Ki [4] of 0.013 µM and a Ki [1] of 0.308 µM. For the same molecule, the Ki [5] was 1.18 µM.
`O=c1[nH]c2c([nH]c3ccccc32)c(=O)n1CCN1CCN(c2ccccc2Cl)CC1` was tested, and the Ki [3] was greater than 100 µM, the Ki [4] was 0.00053 µM and the Ki [1] was greater than 100 µM. It also gave a Ki [5] greater than 100 µM.
In the case of `CN(C)CCn1c(=O)[nH]c2c([nH]c3ccccc32)c1=O`, the Ki [2] is reported as greater than 100 µM.
With `CCN(CC)CCn1c(=O)[nH]c2c([nH]c3ccccc32)c1=O` the Ki [2] was greater than 100 µM.
Work on `O=c1[nH]c2c([nH]c3ccccc32)c(=O)n1CCN1CCCC1` yielded a Ki [2] greater than 100 µM.
For `CN(C)CCCn1c(=O)[nH]c2c([nH]c3ccccc32)c1=O`, the Ki [2] was greater than 100 µM.
`O=c1[nH]c2c([nH]c3ccccc32)c(=O)n1CCN1CCCCC1` gave a Ki [2] greater than 100 µM.
Work on `Clc1ccccc1N1CCNCC1` yielded a Ki [2] of 0.71 µM and a Ki [6] of 0.226 µM.
Molecule `CCN(CC)CCCn1c(=O)[nH]c2c([nH]c3ccccc32)c1=O` has a Ki [2] greater than 100 µM.
`COc1ccccc1N1CCN(CCn2c(=O)c3c(c4ccccc4n3C)n(C)c2=O)CC1` gave a Ki [3] of 2.215 µM, a Ki [4] of 0.00032 µM and a Ki [1] of 0.0015 µM.
`CCOC(=O)N1CCN(CCn2c(=O)[nH]c3c([nH]c4ccccc43)c2=O)CC1` showed a Ki [2] greater than 100 µM.
`O=c1[nH]c2c([nH]c3ccccc32)c(=O)n1CCN1CCN(c2ccc(Cl)cc2)CC1` was tested, and the Ki [3] was greater than 100 µM, the Ki [4] was no less than 10 µM and the Ki [1] was greater than 100 µM. The Ki [5] was greater than 100 µM.
For `COc1ccc(N2CCN(CCn3c(=O)[nH]c4c([nH]c5ccccc54)c3=O)CC2)cc1`, the Ki [3] was greater than 100 µM, the Ki [4] was greater than 5 µM and the Ki [1] was greater than 100 µM. It also gave a Ki [5] greater than 100 µM.
With `O=c1[nH]c2c([nH]c3ccccc32)c(=O)n1CCN1CCOCC1` the Ki [2] was greater than 100 µM.
